In ChEMBL document CHEMBL5724801, “EUbOPEN Chemogenomics Library - Multiplex” (2024):
“And” between values parts separate entries of the source, which are not always exact repeats. Equal values may be shown once.

Test system: U2OS
Assay: Multiplex assay against U2OS
Assay type: toxicity, cell-based
Conditions: human
Procedure, shortened: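 Imaging took place on a CQ1 microscope at 37°C and 5% CO2 once compound had been added to live cells stained at seeding with Hoechst33342, BioTracker Green Microtubule Cytoskeleton Dye, MitoTracker Red and Annexin V Alexa Fluor 680. CellPathfinder machine-learning gating classed cells as Hoechst high-intensity objects or normal cells, classed normal cells as having healthy, pyknosed or fragmented nuclei, and classed pyknosed cells as mitotic or apoptotic. Tubulin, mitochondrial-mass and membrane-permeability phenotypes are per cents of the healthy-nucleus cells.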

[1] = 12 h, 1 µM, compound concentration 1 uM
[2] = 12 h, 10 µM, compound concentration 10 uM
[3] = 24 h, 1 µM, compound concentration 1 uM
[4] = 24 h, 10 µM, compound concentration 10 uM
[5] = 48 h, 1 µM, compound concentration 1 uM
[6] = 48 h, 10 µM, compound concentration 10 uM

Cc1cc(C)cc(C(=O)NOCCCCCC(=O)NO)c1
Population Apoptotic (%) [1]: 33.33% and 45.83% | Population Fragmented Nuclei (%) [1]: 2.19% and 1.16% | Population Healthy Nuclei (%) [1]: 82.02% and 84.97% | Population Hoechst High Intensity Objects (%) [1]: 0% | Population Membrane Permeable-Phenotype (%) [1]: 0.53% and 4.08% | Population Mitochondria Different-Phenotype (%) [1]: 0.27% and 4.08% | Population Mitotic Cells (%) [1]: 66.67% and 54.17% | Population Normal (%) [1]: 100% | Population Pyknosed Nuclei (%) [1]: 15.79% and 13.87% | Population Tubulin-Different-Phenotype (%) [1]: 0.8% and 1.36% | Total Cell Count [1]: 456 and 173 | Population Apoptotic (%) [2]: 27.78% and 30.23% | Population Fragmented Nuclei (%) [2]: 2.46% and 2.56% | Population Healthy Nuclei (%) [2]: 79.85% and 69.87% | Population Hoechst High Intensity Objects (%) [2]: 0% | Population Membrane Permeable-Phenotype (%) [2]: 1.23% and 4.59% | Population Mitochondria Different-Phenotype (%) [2]: 0.31% and 9.17% | Population Mitotic Cells (%) [2]: 72.22% and 69.77% | Population Normal (%) [2]: 100% | Population Pyknosed Nuclei (%) [2]: 17.69% and 27.56% | Population Tubulin-Different-Phenotype (%) [2]: 2.46% and 1.83% | Total Cell Count [2]: 407 and 156 | Population Apoptotic (%) [3]: 42.11% and 38.46% | Population Fragmented Nuclei (%) [3]: 5.65% and 5.61% | Population Healthy Nuclei (%) [3]: 59.88% and 61.22% | Population Hoechst High Intensity Objects (%) [3]: 0% | Population Membrane Permeable-Phenotype (%) [3]: 0.67% and 1.67% | Population Mitochondria Different-Phenotype (%) [3]: 0.34% and 5% | Population Mitotic Cells (%) [3]: 57.89% and 61.54% | Population Normal (%) [3]: 100% | Population Pyknosed Nuclei (%) [3]: 34.48% and 33.16% | Population Tubulin-Different-Phenotype (%) [3]: 3.37% and 1.67% | Total Cell Count [3]: 496 and 196 | Population Apoptotic (%) [4]: 36.05% and 42.86% | Population Fragmented Nuclei (%) [4]: 8.75% and 10% | Population Healthy Nuclei (%) [4]: 30.26% and 41.88% | Population Hoechst High Intensity Objects (%) [4]: 0% | Population Membrane Permeable-Phenotype (%) [4]: 0.78% and 10.45% | Population Mitochondria Different-Phenotype (%) [4]: 0% and 4.48% | Population Mitotic Cells (%) [4]: 63.95% and 57.14% | Population Normal (%) [4]: 100% | Population Pyknosed Nuclei (%) [4]: 60.99% and 48.12% | Population Tubulin-Different-Phenotype (%) [4]: 3.12% and 11.94% | Total Cell Count [4]: 423 and 160 | Population Apoptotic (%) [5]: 77.2% and 80.52% | Population Fragmented Nuclei (%) [5]: 9.29% and 8.45% | Population Healthy Nuclei (%) [5]: 55.56% and 55.4% | Population Hoechst High Intensity Objects (%) [5]: 0.18% and 0% | Population Membrane Permeable-Phenotype (%) [5]: 4.92% and 7.63% | Population Mitochondria Different-Phenotype (%) [5]: 0.66% and 5.93% | Population Mitotic Cells (%) [5]: 22.8% and 19.48% | Population Normal (%) [5]: 99.82% and 100% | Population Pyknosed Nuclei (%) [5]: 35.15% and 36.15% | Population Tubulin-Different-Phenotype (%) [5]: 6.89% and 8.47% | Total Cell Count [5]: 550 and 213 | Population Apoptotic (%) [6]: 79.12% and 92.94% | Population Fragmented Nuclei (%) [6]: 3.39% and 4.58% | Population Healthy Nuclei (%) [6]: 31.59% and 39.87% | Population Hoechst High Intensity Objects (%) [6]: 0% | Population Membrane Permeable-Phenotype (%) [6]: 15.7% and 31.15% | Population Mitochondria Different-Phenotype (%) [6]: 0.83% and 3.28% | Population Mitotic Cells (%) [6]: 20.88% and 7.06% | Population Normal (%) [6]: 100% | Population Pyknosed Nuclei (%) [6]: 65.01% and 55.56% | Population Tubulin-Different-Phenotype (%) [6]: 44.63% and 32.79% | Total Cell Count [6]: 383 and 153

CN1CCN(c2cc(-c3ccccc3)nc(N)n2)CC1
Population Apoptotic (%) [1]: 80% and 62% | Population Fragmented Nuclei (%) [1]: 32% and 17% | Population Healthy Nuclei (%) [1]: 61% and 76% | Population Hoechst High Intensity Objects (%) [1]: 2% and 1% | Population Membrane Permeable-Phenotype (%) [1]: 5% and 7% | Population Mitochondria Different-Phenotype (%) [1]: 2% and 5% | Population Mitotic Cells (%) [1]: 20% and 37% | Population Normal (%) [1]: 97% and 98% | Population Pyknosed Nuclei (%) [1]: 6% and 5% | Population Tubulin-Different-Phenotype (%) [1]: 2% and 11% | Total Cell Count [1]: 235 and 141 | Population Apoptotic (%) [2]: 86% and 73% | Population Healthy Nuclei (%) [2]: 63% and 80% | Population Hoechst High Intensity Objects (%) [2]: 0% and 1% | Population Membrane Permeable-Phenotype (%) [2]: 5% and 10% | Population Mitochondria Different-Phenotype (%) [2]: 3% | Population Mitotic Cells (%) [2]: 13% and 26% | Population Normal (%) [2]: 99% and 98% | Population Pyknosed Nuclei (%) [2]: 6% and 10% | Population Tubulin-Different-Phenotype (%) [2]: 3% and 7% | Total Cell Count [2]: 252 and 139 | Population Apoptotic (%) [3]: 86% and 80% | Population Fragmented Nuclei (%) [3]: 25% and 21% | Population Healthy Nuclei (%) [3]: 65% and 73% | Population Hoechst High Intensity Objects (%) [3]: 1% | Population Membrane Permeable-Phenotype (%) [3]: 7% and 6% | Population Mitochondria Different-Phenotype (%) [3]: 1% | Population Mitotic Cells (%) [3]: 13% and 20% | Population Normal (%) [3]: 98% | Population Pyknosed Nuclei (%) [3]: 8% and 5% | Population Tubulin-Different-Phenotype (%) [3]: 4% and 9% | Total Cell Count [3]: 278 and 177 | Population Apoptotic (%) [4]: 100% and 81% | Population Fragmented Nuclei (%) [4]: 23% and 12% | Population Healthy Nuclei (%) [4]: 69% and 80% | Population Hoechst High Intensity Objects (%) [4]: 1% and 2% | Population Membrane Permeable-Phenotype (%) [4]: 9% and 4% | Population Mitochondria Different-Phenotype (%) [4]: 3% and 4% | Population Mitotic Cells (%) [4]: 0% and 18% | Population Normal (%) [4]: 98% and 97% | Population Pyknosed Nuclei (%) [4]: 6% | Population Tubulin-Different-Phenotype (%) [4]: 7% and 2% | Total Cell Count [4]: 287 and 166 | Population Apoptotic (%) [5]: 83% and 69% | Population Fragmented Nuclei (%) [5]: 21% and 19% | Population Healthy Nuclei (%) [5]: 69% and 75% | Population Hoechst High Intensity Objects (%) [5]: 2% and 3% | Population Membrane Permeable-Phenotype (%) [5]: 5% | Population Mitochondria Different-Phenotype (%) [5]: 1% and 2% | Population Mitotic Cells (%) [5]: 16% and 30% | Population Normal (%) [5]: 97% and 96% | Population Pyknosed Nuclei (%) [5]: 9% and 5% | Population Tubulin-Different-Phenotype (%) [5]: 2% and 7% | Total Cell Count [5]: 409 and 267 | Population Apoptotic (%) [6]: 100% and 88% | Population Fragmented Nuclei (%) [6]: 19% and 11% | Population Healthy Nuclei (%) [6]: 71% and 78% | Population Hoechst High Intensity Objects (%) [6]: 1% | Population Membrane Permeable-Phenotype (%) [6]: 5% and 2% | Population Mitochondria Different-Phenotype (%) [6]: 3% | Population Mitotic Cells (%) [6]: 0% and 12% | Population Normal (%) [6]: 98% | Population Pyknosed Nuclei (%) [6]: 8% and 10% | Population Tubulin-Different-Phenotype (%) [6]: 6% and 1% | Total Cell Count [6]: 420 and 254
